Publication PMC8108386 (Chemical Science, 2020)
Read-outs that look alike come from different tables or passages of the source.

How the values were obtained:
SKMEL28 cells = assay: Photocytotoxicity at high fluence and irradiance, Modulight ML8500; type: cell-based, human
Summary of the method: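 SKMEL28 photocytotoxicity was tested with a well-by-well illumination system that sets wavelength, fluence and irradiance separately for each well, allowing higher fluences and irradiances than whole-plate sources. Light-only control wells were included.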

[1] = test system: A375, B16F10 and SKMEL28 melanoma cell lines; assay: Dark and light cytotoxicity stated for all three melanoma cell lines; type: cell-based; details: read-out: dark EC50 values, toward all three melanoma cell lines
Summary of the method: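 Log-phase A375, B16F10 and SKMEL28 melanoma cells were seeded and dosed with test compound (1 nM to 300 μM) in the dark. They were incubated 48 h, and viability was read by resazurin assay. EC50 is the concentration that reduces relative viability by 50%, taken from dose–response curves and reported as Log(EC50 ± SEM).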

[2] = Observations on stability and behaviour in solution; type: physicochemical; details: 37 °C, extended periods of time, absence of a light trigger
female C57BL/6J mice = assay: Maximum tolerated dose, dose escalation, intraperitoneal injection; type: in vivo, mouse
Summary of the method: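 A dose-escalation safety study in mice used intraperitoneal injection at doses up to 100 mg kg−1. MTD was assigned from the appearance of observable toxicity.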

[3] = Singlet oxygen quantum yield by direct 1O2 phosphorescence, relative to [Ru; type: physicochemical; details: MeCN
[4] = test system: human melanoma SKMEL28 cells; assay: Cytotoxicity and photocytotoxicity, resazurin, 384-well, UTA; type: cell-based; details: visible vs. 733 nm
B16F10 tumor = type: in vivo, C57BL/6NCrl mice; details: for protection from tumor growth (tumor-free mice): challenged with live B16F10 cells
Summary of the method: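 B16F10 cells were treated in vitro with test compound (1.40 μM) plus light. Cells collected 4 h and 12 h post-treatment were pooled and injected SC into the left flank of female and male C57BL/6NCrl mice, with PBS as control. After 7 days, untreated B16F10 cells were injected into the right flank. Tumor growth and tumor-free survival were followed, and hazard ratios derived.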

With [Ru(tpbn)(dppn)(4-pic)]Cl2 [Compound 2] the EC50 (SKMEL28 cells; 753 nm (200 J cm−2, 300 mW cm−2)) was 2.02 µM, the “photocytotoxicity with 976 nm” value (SKMEL28 cells; 976 nm regardless of the fluence (data not shown)) was “ineffective” and the “reduction of cell viability” value (SKMEL28 cells; all light treatments except 810 nm, down to 2.5 μM) was ≥ 60%. The EC50 [1] was ≥ 46.3 µM, the “stability to ligand dissociation” value [2] was “completely stable” and the “maximum tolerated dose (MTD)” value (female C57BL/6J mice) was 50 mg/kg. The “ΦΔ (singlet oxygen quantum yield)” value ([3]; λex 630 nm) was 0.93, the “ΦΔ (singlet oxygen quantum yield)” value ([3]; λex 753 nm) was 0.86 and the “difference between the visible and NIR EC50 values” [4] was 5 fold. For the same substance, the “protection from tumor growth (tumor-free mice)” value (B16F10 tumor; female C57BL/6 mice vaccinated with 2-PDT treated B16F10 cells) was 80%, the hazard ratios (B16F10 tumor; female and male mice, vaccinated vs. unvaccinated) was ≤ 0.2 and the “protection from tumor growth (tumor-free mice)” value (B16F10 tumor; male C57BL/6 mice vaccinated with 2-PDT treated B16F10 cells) was 55%.
With [Ru(tpbn)(phen)(4-pic)]Cl2 [Compound 8] the EC50 [1] was ≥ 46.3 µM, the “ΦΔ (singlet oxygen quantum yield)” value ([3]; λex 455 nm (excitation maximum)) was 0.17 and the “ΦΔ (singlet oxygen quantum yield)” value ([3]; λex 630 nm) was 0.10. For the same substance, the “ΦΔ (singlet oxygen quantum yield)” value ([3]; λex 753 nm) was 0.10.
